Experimental data published in PubChem BioAssay AID651787 (The Scripps Research Institute Molecular Screening Center, 2012).
In all, about 2,400 compounds went through this assay and about 1,200 (50%) were called active. The set was probably picked from earlier hits. Only a sample is shown. Unmarked numbers belong to inactive results.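 Rule for the calls: active = activation above the run cutoff, the mean activation over all tested wells plus 3 SD (cut at about 12% in these data); inactive = the rest.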

Assay: nonselective calcium mobilization agonists, CHO-Ga16 cells, counter-screen for hTAAR1 agonist project, cell-based, fluorescence, CHO-Ga16 parental line (AID 651787)
Conditions: Fluo-8 calcium fluorescence, at 3 µM, hits give high values, normalized to maximal ATP response, DMSO zero
Procedure, shortened: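 System: Gα16-overexpressing parental CHO cells; Quantity: 750 cells/well; Signal: Fluo-8 calcium-dye fluorescence; Benchmarks: DMSO (0%) and EC100 ATP (100%); Evaluation: percent activation from max/basal fluorescence ratio; Schedule: Fluo-8 loading 75 min 37 °C, then 30 min room temperature; Dosing: 3 µM compound, single concentration.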
`O=C(c1noc2c1CCCC2)N1CCc2ccccc2C1` gave an activation of 3.31%.
Work on `COC(=O)c1[nH]c2cccc(C)c2c1NC(=O)CN1CCCc2ccccc21` yielded an activation of 11.5%.
For `CCC(C(=O)Nc1ccc(C(C)C)cc1)c1ccccc1` (stereo not drawn), the activation was 75.1% (active).
In the case of `CC(Oc1ccc(Cl)cc1)C(=O)OCC(=O)Nc1ncc(Cl)cc1Cl` (stereo not drawn), the activation is reported as 14.9% (active).
Compound `CCCn1c(O)c(CN2CCCC(C)C2)c(C)c(C#N)c1=O` (stereo not drawn) has an activation of 4.14%.
In the case of `S=C(NCCc1ccccc1)N1CCn2cccc2C1c1ccncc1` (stereo not drawn), the activation is reported as 12.7% (active).
For `Nc1cccc2c1C(=O)N(Cc1nnc(-c3ccccc3Br)o1)C2=O`, the activation was 60.4% (active).
With `CN(C(=O)CN(CCO)CC(=O)N(C)C(C)(C)Cc1ccccc1)C(C)(C)Cc1ccccc1` the activation was 84.7% (active).
For `Nc1c(NCCc2ccccc2)c2ccccc2oc1=O`, the activation was 6.54%.
With `CCCc1ccc(OCC(=O)NNC(=S)NC(=O)c2ccco2)cc1` the activation was 64.1% (active).
For `CCCc1cc(C(=O)Nc2ccc(C(=O)OC)cc2)cs1`, the activation was 4.88%.
For `COc1ccc(C(N)c2csc(NC(=O)Nc3cccc(C(F)(F)F)c3)n2)cc1` (stereo not drawn), the activation was 22.4% (active).
Work on `COc1ccc(NC(=O)C(=O)NCC(c2ccco2)N2CCc3ccccc3C2)cc1` (stereo not drawn) yielded an activation of 0.06%.
With `COc1ccc(Cl)cc1C(=O)NNC(=S)NC(=O)/C=C/c1ccco1` the activation was 83.3% (active).
For `Nc1cc(OC(=O)c2ccccc2Br)nn1S(=O)(=O)c1ccccc1`, the activation was 39.3% (active).
With `CCN(CC)c1ccc2oc(=O)c(C)nc2c1` the activation was 43.7% (active).
In the case of `Cc1ccn2c(=O)c(C(=O)NCCC3=CCCCC3)c(O)nc2c1`, the activation is reported as 4.2%.
With `CCc1c(-c2ccccc2OC)ncn1CCc1ccccc1OC` the activation was 5.18%.
With `CCCCCc1c(Cc2ccccc2)ncn1CCc1ccccc1OC` the activation was 17% (active).
With `Cc1ccc(Cl)cc1N1CCN(C(=O)c2cccc3c(=O)c(C)c(-c4ccccc4)oc23)CC1` the activation was 78.9% (active).
In the case of `Nc1nonc1-n1nnc(C(=O)N/N=C/c2ccc(Cl)cc2)c1-c1ccc2c(c1)OCO2`, the activation is reported as 92.4% (active).
Work on `Cc1cc(=O)oc2c(C)c(OCC(=O)NCCN3CCOCC3)ccc12` yielded an activation of 4.41%.
In the case of `Nc1c(C(=O)c2cccs2)sc2nsc(SCCN3CCCCC3)c12`, the activation is reported as 72.3% (active).
